Calls of active or inactive are those of the source. The rule behind the calls is not given here.
Legend:
[1] = tested on: C2C12; assay: Potentiation of insulin-induced 2-deoxy-[3H]-glucose uptake in mouse C2C12 cells at 5 uM preincubated with cells followed by insulin induction for 30 mins by liquid scintillation counting analysis; assay type: functional, cell-based
Outline: (§1)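 Differentiated C2C12 myotubes, serum-starved 3 h then 1 h in KRPH buffer pH 7.4, given compound (0.1% DMSO), then 100 nM insulin for 30 min. 2-Deoxy-[3H]-glucose (0.5 μCi/mL) with 100 μM 2-deoxy-D-glucose taken up for 10 min. Cells washed in cold PBS, lysed in 0.1% SDS/0.5 M NaOH, scintillation counted and normalized to total protein. Mean ± SEM, three experiments in triplicate.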

[2] = tested on: C2C12; assay: Potentiation of insulin-induced 2-deoxy-[3H]-glucose uptake in mouse C2C12 cells at 10 uM preincubated with cells followed by insulin induction for 30 mins by liquid scintillation counting analysis relative to control; assay type: functional; outline: as §1
[3] = tested on: C2C12; assay: Induction of 2-deoxy-[3H]-glucose uptake in mouse C2C12 cells at 5 uM after 2 hrs by liquid scintillation counting analysis; assay type: functional, cell-based
Outline: (§2)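 C2C12 myoblasts grown in DMEM/10% FBS, differentiated at confluence in 1% FBS DMEM to day 4. Myotubes serum-starved 3 h (0.2% BSA), 1 h in KRPH buffer pH 7.4, then compound (0.1% DMSO) for 2 h. Uptake of 0.5 μCi/mL 2-deoxy-[3H]-glucose plus 100 μM 2-deoxy-D-glucose for 10 min. Ice-cold PBS wash, SDS/NaOH lysis, scintillation counting normalized to protein. Three independent experiments in triplicate, mean ± SEM.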

[4] = tested on: C2C12; assay: Induction of 2-deoxy-[3H]-glucose uptake in mouse C2C12 cells at 10 uM after 2 hrs by liquid scintillation counting analysis relative to control; assay type: functional; outline: as §2
[5] = target: T1, Tyrosine-protein phosphatase non-receptor type 1 (Homo sapiens, UniProt P18031); assay: Inhibition of PTP1B (unknown origin) using p-nitrophenyl phosphate as substrate after 30 mins
T1 sequence (P18031 whole entry): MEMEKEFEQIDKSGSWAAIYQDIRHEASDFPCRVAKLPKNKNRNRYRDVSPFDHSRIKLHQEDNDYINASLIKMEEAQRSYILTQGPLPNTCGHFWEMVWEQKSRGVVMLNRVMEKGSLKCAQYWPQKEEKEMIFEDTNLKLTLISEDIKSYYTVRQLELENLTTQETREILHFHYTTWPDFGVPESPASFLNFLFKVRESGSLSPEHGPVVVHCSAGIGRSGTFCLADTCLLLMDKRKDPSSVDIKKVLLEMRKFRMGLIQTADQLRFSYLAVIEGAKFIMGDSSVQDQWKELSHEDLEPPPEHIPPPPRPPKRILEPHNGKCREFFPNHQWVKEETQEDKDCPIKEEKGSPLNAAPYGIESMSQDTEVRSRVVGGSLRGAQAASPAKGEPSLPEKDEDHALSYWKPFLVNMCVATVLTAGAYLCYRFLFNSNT
Outline: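 PTP1B (source not stated) 0.05−0.1 μg with 2 mM p-nitrophenyl phosphate in 50 mM citrate pH 6.0, 0.1 M NaCl, 1 mM EDTA, 1 mM dithiothreitol, ± test compound; 37 °C for 30 min, quenched with 10 M NaOH; p-nitrophenol read at 405 nm; IC50 determined.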

[6] = tested on: C2C12; assay: Induction of 2-deoxy-[3H]-glucose uptake in mouse C2C12 cells at 30 uM after 2 hrs by liquid scintillation counting analysis; assay type: functional, cell-based; outline: as §2
[7] = tested on: C2C12; assay: Potentiation of insulin-induced 2-deoxy-[3H]-glucose uptake in mouse C2C12 cells at 30 uM preincubated with cells followed by insulin induction for 30 mins by liquid scintillation counting analysis relative to control; assay type: functional; outline: as §1

| Compound | Activity [2] [%] | Activity [4] [%] | IC50 [5] [µM] | other results |
| --- | --- | --- | --- | --- |
| CC1=C2C(=O)[C@H]3[C@@H](CC=C4C[C@@H](OC=O)CC[C@@]43C)[C@@H]2CC[C@]12O[C@@H]1C[C@H](C)CN[C@H]1[C@H]2C | 49.9 | 15 | 11.3 | Activity [1]: Active; Activity [3]: Active |
| CN(CCOc1ccc(CC2SC(=O)NC2=O)cc1)c1ccccn1 (stereo not drawn) [ROSIGLITAZONE] |  |  |  | Activity [6]: Active; Activity [7]: 47.3% |
| C[C@H]1CC[C@@H]2N(C1)C[C@H]1[C@@H]3C[C@H]4[C@@H](CC=C5C[C@@H](OC=O)CC[C@@]54C)[C@@H]3C[C@H](O)[C@@H]1[C@]2(C)O |  |  | > 30 |  |
| CC(=O)O[C@H]1CC[C@@]2(C)C(=CC[C@H]3c4ccc([C@H](C)[C@@H]5NC[C@@H](C)C[C@H]5O)c(C)c4C[C@@H]32)C1 | 56 | 24.8 | 4.7 |  |
| C[C@@H]1CN[C@H]2[C@@H](C)[C@@]3(CC[C@@H]4C(=C[C@H]5[C@H]4CC=C4C[C@@H](O)CC[C@@]45C)[C@@]3(C)O)O[C@@H]2C1 |  |  | > 30 |  |
| CC1=C2C(=O)[C@H]3[C@@H](CC[C@@H]4C[C@@H](O)C[C@@H](O)[C@@]43C)[C@@H]2CC[C@]12O[C@@H]1C[C@H](C)CN[C@H]1[C@H]2C |  |  | > 30 |  |

— ChEMBL document CHEMBL3580545, “Steroidal Alkaloids from Veratrum nigrum Enhance Glucose Uptake in Skeletal Muscle Cells” (J Nat Prod, 2015)
